High-throughput results as filed in PubChem BioAssay.
ABCB6 inh MLPCN – blocks the human ABCB6 transporter; Q9NP58; K562-ABCB6 porphyrin accumulation, flow cytometry, 1 h; active compounds read low; fluorescence ratio to DMSO, % at 10 µM; hit rate 0.19% among 360,000; AID 602162;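 active = fluorescence ratio to DMSO below 75%, the collection mean minus 3 SD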;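 also: signal is porphyrin accumulated inside mitochondria; lower ratio means ABCB6 inhibition with less porphyrin fluorescence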
Target sequence (Q9NP58 whole entry, looked up): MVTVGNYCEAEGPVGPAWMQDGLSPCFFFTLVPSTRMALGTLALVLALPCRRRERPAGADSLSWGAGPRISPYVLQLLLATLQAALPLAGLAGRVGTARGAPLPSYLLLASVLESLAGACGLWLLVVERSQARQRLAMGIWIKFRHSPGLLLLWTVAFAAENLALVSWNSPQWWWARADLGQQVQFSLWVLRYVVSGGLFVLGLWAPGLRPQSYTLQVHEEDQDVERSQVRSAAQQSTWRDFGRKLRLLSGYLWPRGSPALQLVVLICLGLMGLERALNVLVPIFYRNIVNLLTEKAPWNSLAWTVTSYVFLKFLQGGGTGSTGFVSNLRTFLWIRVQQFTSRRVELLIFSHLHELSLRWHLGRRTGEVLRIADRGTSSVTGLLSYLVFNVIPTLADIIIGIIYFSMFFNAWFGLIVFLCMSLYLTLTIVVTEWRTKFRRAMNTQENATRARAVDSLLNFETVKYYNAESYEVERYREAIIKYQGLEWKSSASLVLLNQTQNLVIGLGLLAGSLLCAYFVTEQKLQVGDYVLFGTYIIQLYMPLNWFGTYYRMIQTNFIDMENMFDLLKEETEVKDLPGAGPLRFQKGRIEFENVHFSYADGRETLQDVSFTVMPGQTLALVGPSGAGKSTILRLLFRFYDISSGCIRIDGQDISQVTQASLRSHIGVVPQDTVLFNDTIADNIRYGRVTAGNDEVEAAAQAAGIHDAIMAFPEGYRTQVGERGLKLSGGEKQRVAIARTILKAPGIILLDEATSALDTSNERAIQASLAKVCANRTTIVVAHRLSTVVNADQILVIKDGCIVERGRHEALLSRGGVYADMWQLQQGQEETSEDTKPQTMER
Myeloid diff MLP – compounds promoting myeloid differentiation. hit rate 1% among 360,000. calls only at 10 µM. ER-HoxA9 myeloid progenitors, lysozyme-GFP differentiation, flow cytometry;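 active = normalized GFP-positive differentiation at or above the plate's own cutoff, the solvent-only control mean plus 3 SD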;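 also: cells exposed to compound for four days before flow analysis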
Xi reactivation – reactivates the inactive X chromosome in mouse fibroblasts | XiGFP mouse fibroblasts, % GFP-positive cells imaging, 3 d; cells co-treated with 5-aza-dC sensitizer; scaled so ellipticine positive control = 100% | activation, % at 7.58 µM | hit rate 0.055% among 360,000;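 active = mean normalized replicate activation at least 10% and every replicate at or above 10%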
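Material: XiGFP fibroblasts, SV40-immortalized. Buffer or medium: DMEM plus 5-aza-dC sensitizer. Compound: single concentration per compound, delivered by pin transfer. Times: 3 days compound exposure. Controls: ellipticine 6 µM.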
Hits are given with their value; 0 = inactive; ? = inconclusive; - = no result shown; + = active, no number. Shown is part of a subset that was picked to be rich in hits.

SMILES | ABCB6 inh MLPCN | Myeloid diff MLP | Xi reactivation
O=C(/C=C/c1ccncc1)c1ccc2c(c1)OCCO2 | 0 | - | 0
C[C@H]1CN([C@@H](C)CO)C(=O)c2cc(NS(=O)(=O)c3cn(C)cn3)ccc2O[C@@H]1CN(C)S(C)(=O)=O | - | - | 0
CN(C)CC(=O)N1[C@@H]2c3ccc(-c4ccccc4)c(=O)n3C[C@@H]2[C@@H](CO)[C@@H]1C(=O)NC1CCC1 | - | - | 0
CCC(=O)NC(c1ccco1)c1cc(Cl)c2ccccc2c1O (stereo not given) | 0 | 0 | 0
COc1ccc(NC(=O)N(C)C[C@H]2Oc3ccc(NC(=O)Cn4cnnn4)cc3C(=O)N([C@@H](C)CO)C[C@H]2C)cc1 | - | - | 0
O=C(Cc1ccncc1)Nc1ccc2c(c1)[C@H]1C[C@@H](CC(=O)N3CCCCC3)O[C@@H](CO)[C@H]1O2 | - | - | 0
COc1ccc(C(=O)c2sc3nc(C)cc(-c4cccs4)c3c2N)cc1OC | 0 | 0 | 25
CCN(CC)c1ccc2cc(C(=O)c3cccs3)c(=O)oc2c1 | 0 | + | ?
Cc1ccccc1COc1cccn2c(N(C)C(=O)CCC3CCCC3)c(C)nc12 | 0 | 0 | 0
O=C(CSc1ccc(F)cc1)N1CCN(S(=O)(=O)c2ccccc2)CC1 | 0 | 0 | 0
COc1cc(NC(=O)[C@@H](NC(=O)N2CCn3c2nc2ccccc23)C(C)C)cc(OC)c1 | 0 | + | 0
Cc1ccc(S(=O)(=O)Nc2ccc3c(c2)C(=O)N([C@@H](C)CO)C[C@@H](C)[C@@H](CN(C)S(C)(=O)=O)O3)cc1 | - | - | 0
CO[C@H]1CN(C)C(=O)c2cc(NS(=O)(=O)CC(F)(F)F)ccc2OC[C@H](C)N(Cc2nccs2)C[C@@H]1C | - | - | 0
CCS(=O)(=O)N1CC2(CN(CC3CCOCC3)[C@H](CO)c3c2c2ccc(OC)cc2n3C)C1 | - | - | 0
Cc1ccc2c(CN3CCCc4ccccc43)cc(=O)oc2c1C | 0 | + | -
CC1=Nc2ccccc2/C1=C/c1nc(-c2ccc(C)s2)oc1O | 0 | 0 | 0
CN(Cc1ccccc1)C(=O)c1ccc2c(c1)OCO2 | 0 | 0 | -
O=C(/C=C/c1ccc(F)cc1)N1CCCN(C(=O)/C=C/c2ccc(F)cc2)CC1 | 0 | 0 | 0
Cc1ccc(-n2c(SCC(=O)c3c(N)n(C)c(=O)n(C)c3=O)nc3sc4c(c3c2=O)CCCC4)c(C)c1 | 0 | + | 0
Cc1ccc(C(=O)NCc2ccccn2)cc1NC1=NC2CS(=O)(=O)CC2S1 (stereo not given) | 0 | 0 | 22.4
Cc1ccc(C2=NC(C)(C)N=C2SCC(=O)Nc2ccc(Cl)cc2)cc1 | 66 | 0 | -
Cc1cccc(C(=O)Nc2c(C#N)c(C)c(C)n2Cc2ccccc2)c1 | 0 | 0 | -
Cc1ccc(C(C(=O)NC(C)(C)C)N(CC2CCCO2)C(=O)c2csnn2)cc1 (stereo not given) | 0 | 0 | 0
COc1ccccc1OCCNc1nc2c(c(=O)n(C)c(=O)n2C)n1C | 0 | 0 | -
CC1CCCN(CC(=O)Nc2ccc(S(=O)(=O)N3CCCC3)cc2)C1 (stereo not given) | 0 | + | 0
SMILES | ABCB6 inh MLPCN | Myeloid diff MLP | Xi reactivation
COc1ccc(S(=O)(=O)N(C)C[C@@H]2Oc3ccc(NC(=O)Nc4ccc(C(F)(F)F)cc4)cc3CC(=O)N([C@H](C)CO)C[C@@H]2C)cc1 | - | - | 0
COc1ccc(Nc2nc3cc(C)ccc3cc2C#N)cc1 | 0 | + | 0
CC1CCN(S(=O)(=O)c2ccc(NC(=O)CN3CCCC(C)C3)cc2)CC1 (stereo not given) | 0 | 0 | -
Cc1nn(CCC(=O)O)c2nc(-c3cccnc3)cc(C(F)(F)F)c12 | 0 | 0 | -
Cc1ccc(-c2cnc3c(c2)C(=O)N([C@H](C)CO)C[C@H](C)[C@@H](CN(C)C(=O)c2cccnc2)O3)cc1 | - | - | 0
COc1cccc2sc(=NC(=O)CS(=O)(=O)c3ccccc3)n(C)c12 | 0 | 0 | 0
CSCC[C@H](NC(=O)Cc1ccc(Cl)cc1)C(=O)N1CCC2(CC1)NCCc1[nH]cnc12 | 0 | + | 0
O=C(CSC1=NC2(CCCCCC2)N=C1c1ccccc1)Nc1ccc2c(c1)OCCO2 | 0 | 0 | 0
CCOC(=O)c1c(C)[nH]c(C(=O)/C(C#N)=C/c2ccc(OCC)cc2)c1C | 0 | + | 0
CN1CCN(c2ccccc2NC(=O)c2cc3ccccc3o2)CC1 | 0 | + | -
COc1ccc2c3c(n(C)c2c1)[C@H](CO)N(Cc1ccc2c(c1)OCO2)CC31CCN(C(=O)C2CC2)CC1 | - | - | 0
O=C(Nc1ccc2c(c1)OCCO2)C(c1ccncc1)n1c(=O)c(-c2cc3ccccc3[nH]2)nc2ccccc21 (stereo not given) | - | + | 0
Nn1c(SCC(=O)NCCC2=CCCCC2)nnc1-c1cccnc1 | 0 | 0 | 0
CC(C)NC(=O)Nc1ccc2c(c1)C(=O)N([C@H](C)CO)C[C@H](C)[C@H](CN(C)Cc1ccc3c(c1)OCO3)OCCCC[C@@H](C)O2 | - | - | 0
CCc1ccc(CN(C)C(=O)c2ccc3c(c2)OCCO3)cc1 | 0 | + | 0
